Reference: publication PMC7904387 (Nature chemical biology, 2020)
Non-standard residues stand in square brackets, D forms with d. Residues, ends and D or L forms follow the SMILES beside them. Nle = CCCC[C@H](N)C(=O)O

Key:
advanced solid tumors = conditions: cited from earlier work
UBE1 [1] = biological target: T1, UBE1 (Homo sapiens, UniProt P22314); experiment: HXMS, deuterium exchange into peptide with and without UBE1; format: binding; conditions: incubation with UBE1, 10 sec labeling
T1 sequence (P22314 1-1058): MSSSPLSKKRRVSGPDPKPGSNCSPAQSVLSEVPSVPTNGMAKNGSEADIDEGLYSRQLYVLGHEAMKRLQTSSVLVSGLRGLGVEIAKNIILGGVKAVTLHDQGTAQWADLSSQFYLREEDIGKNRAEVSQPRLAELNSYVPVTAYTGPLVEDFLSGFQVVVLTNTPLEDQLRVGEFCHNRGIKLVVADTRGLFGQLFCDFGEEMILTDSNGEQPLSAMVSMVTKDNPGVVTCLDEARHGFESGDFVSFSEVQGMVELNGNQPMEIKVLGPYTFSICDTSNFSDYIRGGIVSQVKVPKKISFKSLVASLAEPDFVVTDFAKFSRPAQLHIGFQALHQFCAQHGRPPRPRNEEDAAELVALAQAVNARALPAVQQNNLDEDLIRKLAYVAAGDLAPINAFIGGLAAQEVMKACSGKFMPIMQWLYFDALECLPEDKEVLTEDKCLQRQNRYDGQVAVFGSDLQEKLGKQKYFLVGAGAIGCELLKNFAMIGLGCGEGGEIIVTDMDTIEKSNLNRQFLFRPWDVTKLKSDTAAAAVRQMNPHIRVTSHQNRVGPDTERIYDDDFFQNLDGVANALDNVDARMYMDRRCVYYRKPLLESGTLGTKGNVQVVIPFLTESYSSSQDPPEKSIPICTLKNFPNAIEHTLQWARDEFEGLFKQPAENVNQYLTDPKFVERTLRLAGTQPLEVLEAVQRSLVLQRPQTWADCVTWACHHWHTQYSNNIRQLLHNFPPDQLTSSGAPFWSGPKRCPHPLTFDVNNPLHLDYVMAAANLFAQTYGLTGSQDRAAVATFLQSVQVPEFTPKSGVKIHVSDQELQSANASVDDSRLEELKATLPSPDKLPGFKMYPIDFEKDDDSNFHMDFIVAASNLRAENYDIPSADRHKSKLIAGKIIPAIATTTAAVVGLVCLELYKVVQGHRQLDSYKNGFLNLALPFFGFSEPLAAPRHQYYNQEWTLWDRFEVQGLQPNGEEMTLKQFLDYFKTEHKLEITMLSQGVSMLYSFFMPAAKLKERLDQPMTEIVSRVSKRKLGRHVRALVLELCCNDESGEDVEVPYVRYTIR
Method in brief: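 Labelling was by 18-fold dilution into D2O buffer (pD 8) for 10 sec, quenched with guanidinium chloride/formic acid (pH 2), then LC-MS. Uptake was not back-exchange corrected. Difference = with UBE1 minus peptide alone; ≥2 biological replicates.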

UBE1 [2] = biological target: T1, UBE1; experiment: Streptavidin capture; format: binding; conditions: UBE1 10 pmol, biotinylated peptide 5 nmol
Method in brief: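 Recombinant human UBE1 (10 pmol) was incubated with C-terminally biotinylated peptide (5 nmol) or 0.5% DMSO for 1.5 h at 4°C in 50 mM NaCl, 20 mM HEPES pH 7.4, 5 mM DTT. Streptavidin agarose was added for another 1.5 h at 4°C. Beads were washed three times in NP-40 buffer and heat-eluted (70°C, 10 min). Read-out was SDS-PAGE with silver stain.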

For `NS(=O)(=O)OC[C@H]1C[C@@H](Nc2ccnc3cc(-c4cccc(SC(F)(F)F)c4)nn23)[C@H](O)[C@@H]1O` [TAK-243], the “stable disease, patients” value (advanced solid tumors; 11 patients of twenty evaluable) is given as 55% and the “partial response, evaluable patients” value (advanced solid tumors; one of twenty evaluable patients) is given as 5%.

In the case of `CCCC[C@H](NC(C)=O)C(=O)N[C@@H](CO)C(=O)N[C@H](C(=O)N1CCC[C@H]1C(=O)N[C@@H](C)C(=O)N[C@@H](CCCNC(=N)N)C(=O)N[C@@H](CCCNC(=N)N)C(=O)N[C@@H](CCCNC(=N)N)C(=O)N[C@@H](CC(C)C)C(=O)N[C@@H](CCCC)C(=O)N[C@@H](CCCNC(=N)N)C(=O)N[C@@H](CC(=O)O)C(=O)N[C@@H](Cc1ccccc1)C(=O)N[C@@H](CCCCN)C(=O)N[C@@H](CCCNC(=N)N)C(=O)N[C@@H](CC(C)C)C(=O)N[C@@H](CCC(N)=O)C(N)=O)[C@@H](C)O` [UBE2A] (Ac-[Nle]STPARRRL[Nle]RDFKRLQ-NH2), the “effect of UBE1 on deuterium exchange of the peptide, in words” value (UBE1 [1]) is reported as “no meaningful effect”.

With “BSTP8RRRLBRXFKRLQLys(biotin) (sidechain bridge or staple) [C-terminally biotinylated SAH-UBE2A]” the “binding to recombinant UBE1 by streptavidin pull-down and silver stain, in words” value (UBE1 [2]) was “directly and robustly binds”.
